Results on one molecule are retold here after ChEMBL document CHEMBL1132631, “Comparison of four 64Cu-labeled somatostatin analogues in vitro and in a tumor-bearing rat model: evaluation of new derivatives for positron emission tomography imaging and targeted radiotherapy” (J Med Chem, 1999).

For assay [1], the species on record is Rattus norvegicus. Nature of the assay: The percent block of uptake of [64Cu]-TETA-Y3-TATE in somatostatin-rich tissues by a co-injection of compound. The assay is classed as functional. The method, boiled down:
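In CA20948 tumor-bearing Lewis rats, [⁶⁴Cu]TETA-Y3-TATE (5.4 μCi, 5 ng) was given i.v. by tail vein, either alone or co-injected with 150 μg of unlabeled competing peptide. All groups were killed at 1 h. Tissues were excised, weighed and γ-counted, with decay correction, to give %ID/g.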

For assay [2], the species on record is Rattus norvegicus. Nature of the assay: The pancreatic uptake of [64Cu]-TETA-Y3-TATE in somatostatin-rich (ID/g) tissues by a co-injection of compound at 1 h.

The molecule `C[C@H](O)[C@H](NC(=O)[C@H]1CSSC[C@H](NC(=O)[C@H](N)Cc2ccccc2)C(=O)N[C@@H](Cc2ccc(O)cc2)C(=O)N[C@@H](Cc2c[nH]c3ccccc23)C(=O)N[C@@H](CCCCN)C(=O)N[C@H]([C@H](C)O)C(=O)N1)C(=O)O` had a Block in the assay listed under Rattus norvegicus [1] above 90%. Besides, in the assay listed under Rattus norvegicus [2], the Uptake is 0.15 %ID/g.
